Source: ChEMBL document CHEMBL2384906, “Biological activity, design, synthesis and structure activity relationship of some novel derivatives of curcumin containing sulfonamides” (Eur J Med Chem, 2013)
Converted amounts (≈) assume the structure as drawn. The source made the active and inactive calls. No cut-off for these calls is given here.

How the values were obtained:
Mus musculus = test: Antiinflammatory activity in mouse assessed as inhibition of carrageenan-induced increase in paw volume at 200 mg/kg administered 1 hr prior to carrageenan challenge measured after 3 hrs relative to control; format: functional
Method in brief: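 Mice were fasted 2 h and placed in groups of five. Controls received saline i.p. Phenylbutazone was given at 100 mg/kg i.p., curcumin at 200 mg/kg i.p., and derivatives at 200 mg/kg. After 1 h, 0.1 mL of 1% carrageenan in saline was injected subplantar into the right hind paw. Paw volume was followed by plethysmometer for 3 h, and % inhibition was calculated as (Vc − Vt)/Vc × 100.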

HCT-116 = test: Cytotoxicity against human HCT116 cells after 24 hrs by MTT assay; format: functional, cell-based
Method in brief: (§1)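 The MTT assay seeded 5 × 10⁴ cells per well and grew them 24 h in RPMI 1640 with compound at 2.5–200 µM. Medium without cells was the blank and adriamycin the positive control. MTT was added for 4 h at 37 °C, formazan was solubilised, and absorbance was read at 570 nm. IC50 is the concentration that cuts viability 50% against untreated cells.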

QG-56 = test: Cytotoxicity against human QG56 cells after 24 hrs by MTT assay; format: functional, cell-based; method in brief: as §1
HeLa = test: Cytotoxicity against human HeLa cells after 24 hrs by MTT assay; format: functional, cell-based; method in brief: as §1
HepG2 = test: Cytotoxicity against human HepG2 cells after 24 hrs by MTT assay; format: functional, cell-based; method in brief: as §1
Trichoderma viride [1] = test: Antifungal activity against Trichoderma viride MTCC 1107 after 48 hrs; format: functional; conditions: MTCC 1107, 48 h
Trichoderma viride [2] = test: Antifungal activity against Trichoderma viride MTCC 1107 assessed as zone of inhibition at 20 uM after 48 hrs by disc diffusion method; format: functional
Method in brief: (§2)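 Spores from 4-day potato dextrose agar cultures, suspended in sterile water at 1.5 × 10⁵ CFU/mL. 0.2 mL was spread on potato dextrose agar. 5 mm filter-paper discs soaked with test compound were laid on the lawn. Incubation was 48 h at 28 °C, then the inhibition zone was measured in mm. Fluconazole was the positive control and acetone the negative control.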

Trichoderma viride [3] = test: Antifungal activity against Trichoderma viride MTCC 1107 assessed as zone of inhibition at 40 uM after 48 hrs by disc diffusion method; format: functional; conditions: MTCC 1107, 48 h, read-out: IZ; method in brief: as §2
Trichoderma viride [4] = test: Antifungal activity against Trichoderma viride MTCC 1107 assessed as zone of inhibition at 80 uM after 48 hrs by disc diffusion method; format: functional; conditions: MTCC 1107, 48 h, read-out: IZ; method in brief: as §2
Curvularia lunata [5] = test: Antifungal activity against Curvularia lunata MTCC 581 after 48 hrs; format: functional; conditions: MTCC 581, 48 h
Curvularia lunata [6] = test: Antifungal activity against Curvularia lunata MTCC 581 assessed as zone of inhibition at 20 uM after 48 hrs by disc diffusion method; format: functional; method in brief: as §2
Curvularia lunata [7] = test: Antifungal activity against Curvularia lunata MTCC 581 assessed as zone of inhibition at 40 uM after 48 hrs by disc diffusion method; format: functional; conditions: MTCC 581, 48 h, read-out: IZ; method in brief: as §2
Aspergillus flavus [8] = test: Antifungal activity against Aspergillus flavus MTCC 1021 after 48 hrs; format: functional; conditions: MTCC 1021, 48 h
Curvularia lunata [9] = test: Antifungal activity against Curvularia lunata MTCC 581 assessed as zone of inhibition at 80 uM after 48 hrs by disc diffusion method; format: functional; conditions: MTCC 581, 48 h, read-out: IZ; method in brief: as §2
Aspergillus flavus [10] = test: Antifungal activity against Aspergillus flavus MTCC 1021 assessed as zone of inhibition at 80 uM after 48 hrs by disc diffusion method; format: functional; method in brief: as §2
Aspergillus niger [11] = test: Antifungal activity against Aspergillus niger MTCC 1108 after 48 hrs; format: functional
Aspergillus niger [12] = test: Antifungal activity against Aspergillus niger MTCC 1108 assessed as zone of inhibition at 80 uM after 48 hrs by disc diffusion method; format: functional; method in brief: as §2
Escherichia coli [13] = test: Antimicrobial activity against Escherichia coli ATCC 35218 after 24 hrs by broth micro serial dilution method; format: functional; conditions: ATCC 35218, 24 h
Method in brief: (§3)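 This was broth microdilution in autoclaved Mueller-Hinton broth. 150 µL of compound per well was serially diluted […], and 50 µL of test organism was added. Plates were incubated 24 h at 37 °C and optical density was read.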

Escherichia coli [14] = test: Antimicrobial activity against Escherichia coli ATCC 35218 assessed as diameter of inhibition zone at 20 uM after 24 hrs by Kirby -Baur disc diffusion method; format: functional
Method in brief: (§4)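 Kirby-Bauer disc diffusion was used. Acetone stocks (160 µM) were serially doubled down to 80, 40 and 20 µM. 4 µL of each went onto 5 mm sterile paper discs, which were dried 30 min at 50 °C. Inoculum was 1.5 × 10⁸ CFU/mL diluted to 3 × 10² CFU/mL, and 50 µL was spread on Mueller-Hinton agar. After 24 h at 37 °C the inhibition-zone diameter was measured. Ciprofloxacin served as positive control.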

Escherichia coli [15] = test: Antimicrobial activity against Escherichia coli ATCC 35218 assessed as diameter of inhibition zone at 40 uM after 24 hrs by Kirby -Baur disc diffusion method; format: functional; method in brief: as §4
Escherichia coli [16] = test: Antimicrobial activity against Escherichia coli ATCC 35218 assessed as diameter of inhibition zone at 80 uM after 24 hrs by Kirby -Baur disc diffusion method; format: functional; conditions: ATCC 35218, 24 h, read-out: DIZ; method in brief: as §4
Pseudomonas aeruginosa [17] = test: Antimicrobial activity against Pseudomonas aeruginosa ATCC 15499 after 24 hrs by broth micro serial dilution method; format: functional; conditions: ATCC 15499, 24 h; method in brief: as §3
Pseudomonas aeruginosa [18] = test: Antimicrobial activity against Pseudomonas aeruginosa ATCC 15499 assessed as diameter of inhibition zone at 20 uM after 24 hrs by Kirby -Baur disc diffusion method; format: functional; method in brief: as §4
Pseudomonas aeruginosa [19] = test: Antimicrobial activity against Pseudomonas aeruginosa ATCC 15499 assessed as diameter of inhibition zone at 40 uM after 24 hrs by Kirby -Baur disc diffusion method; format: functional; conditions: ATCC 15499, 24 h, read-out: DIZ; method in brief: as §4
Pseudomonas aeruginosa [20] = test: Antimicrobial activity against Pseudomonas aeruginosa ATCC 15499 assessed as diameter of inhibition zone at 80 uM after 24 hrs by Kirby -Baur disc diffusion method; format: functional; method in brief: as §4
Salmonella typhi [21] = test: Antimicrobial activity against Salmonella typhi ATCC 23564 after 24 hrs by broth micro serial dilution method; format: functional, Salmonella enterica subsp. enterica serovar Typhi; conditions: Salmonella enterica, ATCC 23564, 24 h
Salmonella typhi [22] = test: Antimicrobial activity against Salmonella typhi ATCC 23564 assessed as diameter of inhibition zone at 20 uM after 24 hrs by Kirby -Baur disc diffusion method; format: functional; conditions: Salmonella enterica subsp. enterica serovar Typhi
Salmonella typhi [23] = test: Antimicrobial activity against Salmonella typhi ATCC 23564 assessed as diameter of inhibition zone at 40 uM after 24 hrs by Kirby -Baur disc diffusion method; format: functional, Salmonella enterica subsp. enterica serovar Typhi; conditions: Salmonella enterica, ATCC 23564, 24 h; read-out: DIZ
Salmonella typhi [24] = test: Antimicrobial activity against Salmonella typhi ATCC 23564 assessed as diameter of inhibition zone at 80 uM after 24 hrs by Kirby -Baur disc diffusion method; format: functional, Salmonella enterica subsp. enterica serovar Typhi; conditions: Salmonella enterica, ATCC 23564, 24 h; read-out: DIZ
Bacillus cereus [25] = test: Antimicrobial activity against Bacillus cereus MTCC 7350 after 24 hrs by broth micro serial dilution method; format: functional; method in brief: as §3
Bacillus cereus [26] = test: Antimicrobial activity against Bacillus cereus MTCC 7350 assessed as diameter of inhibition zone at 80 uM after 24 hrs by Kirby -Baur disc diffusion method; format: functional; method in brief: as §4
Staphylococcus aureus [27] = test: Antimicrobial activity against Staphylococcus aureus ATCC 11632 after 24 hrs by broth micro serial dilution method; format: functional; method in brief: as §3
Staphylococcus aureus [28] = test: Antimicrobial activity against Staphylococcus aureus ATCC 11632 assessed as diameter of inhibition zone at 20 uM after 24 hrs by Kirby -Baur disc diffusion method; format: functional; method in brief: as §4
Staphylococcus aureus [29] = test: Antimicrobial activity against Staphylococcus aureus ATCC 11632 assessed as diameter of inhibition zone at 40 uM after 24 hrs by Kirby -Baur disc diffusion method; format: functional; method in brief: as §4
Staphylococcus aureus [30] = test: Antimicrobial activity against Staphylococcus aureus ATCC 11632 assessed as diameter of inhibition zone at 80 uM after 24 hrs by Kirby -Baur disc diffusion method; format: functional; method in brief: as §4

SMILES | inhibition in vivo at 200 mg/kg (Mus musculus) | IC50 (HCT-116) | IC50 (QG-56) | IC50 (HeLa) | IC50 (HepG2) | MIC (Trichoderma viride [1]) | inhibition zone (IZ) (Trichoderma viride [2]) | zone of inhibition at 40 µM (Trichoderma viride [3]) | zone of inhibition at 80 µM (Trichoderma viride [4]) | MIC (Curvularia lunata [5]) | inhibition zone (IZ) (Curvularia lunata [6]) | zone of inhibition at 40 µM (Curvularia lunata [7]) | MIC (Aspergillus flavus [8]) | zone of inhibition at 80 µM (Curvularia lunata [9]) | inhibition zone (IZ) (Aspergillus flavus [10]) | inhibition zone (IZ) (Aspergillus niger [12]) | MIC (Escherichia coli [13]) | diameter of the inhibition zone (DIZ) (Escherichia coli [14]) | diameter of the inhibition zone (DIZ) (Escherichia coli [15]) | zone of inhibition at 80 µM (Escherichia coli [16]) | further results
COc1ccc(NS(=O)(=O)c2ccc(/N=N/c3c(/C=C/c4ccc(O)c(OC)c4)noc3/C=C/c3ccc(O)c(OC)c3)cc2)nn1 | 48.3% | Not Active | Not Active | Not Active | Not Active | > 80 µM | inactive | 9 mm | 11 mm | > 80 µM | inactive | 9 mm | > 80 µM | 11 mm | inactive | inactive | > 80 µM | inactive | inactive | 11 mm | MIC (Aspergillus niger [11]; MTCC 1108, 48 h): > 80 µM; MIC (Pseudomonas aeruginosa [17]): 80 µM (≈ 52.5 µg/mL); diameter of the inhibition zone (DIZ) (Pseudomonas aeruginosa [18]): inactive; zone of inhibition at 40 µM (Pseudomonas aeruginosa [19]): 9 mm; zone of inhibition at 80 µM (Pseudomonas aeruginosa [20]; ATCC 15499, 24 h, read-out: DIZ): 13 mm; MIC (Salmonella typhi [21]): 80 µM (≈ 52.5 µg/mL); diameter of the inhibition zone (DIZ) (Salmonella typhi [22]): inactive; zone of inhibition at 40 µM (Salmonella typhi [23]): 9 mm; zone of inhibition at 80 µM (Salmonella typhi [24]): 14 mm; MIC (Bacillus cereus [25]): inactive; diameter of the inhibition zone (DIZ) (Bacillus cereus [26]): inactive; MIC (Staphylococcus aureus [27]; ATCC 11632, 24 h): > 80 µM; diameter of the inhibition zone (DIZ) (Staphylococcus aureus [28]): inactive; diameter of the inhibition zone (DIZ) (Staphylococcus aureus [29]): inactive; zone of inhibition at 80 µM (Staphylococcus aureus [30]; ATCC 11632, 24 h, read-out: DIZ): 10 mm
COc1cc(/C=C/c2noc(/C=C/c3ccc(O)c(OC)c3)c2/N=N/c2ccc(S(=O)(=O)Nc3ccccn3)cc2)ccc1O | 27.4% | Not Active | Not Active | Not Active | Not Active | 80 µM (≈ 50.1 µg/mL) | inactive | 10 mm | 12 mm | > 80 µM | inactive | 10 mm | > 80 µM | 12 mm | inactive | inactive | > 80 µM | inactive | inactive | 10 mm | MIC (Aspergillus niger [11]): inactive; MIC (Pseudomonas aeruginosa [17]): > 80 µM; diameter of the inhibition zone (DIZ) (Pseudomonas aeruginosa [20]): inactive; MIC (Salmonella typhi [21]): 80 µM (≈ 50.1 µg/mL); diameter of the inhibition zone (DIZ) (Salmonella typhi [22]): inactive; zone of inhibition at 40 µM (Salmonella typhi [23]): 9 mm; zone of inhibition at 80 µM (Salmonella typhi [24]): 15 mm; MIC (Bacillus cereus [25]): inactive; diameter of the inhibition zone (DIZ) (Bacillus cereus [26]): inactive; MIC (Staphylococcus aureus [27]): inactive; diameter of the inhibition zone (DIZ) (Staphylococcus aureus [30]): inactive
